Screening data: PubChem BioAssay, several laboratories
FXIIa inh = human FXIIa protease inhibitors, primary screen, biochemical, 1536-well; Coagulation factor XII (Homo sapiens), P00748; purified FXIIa, Boc-QGR-AMC fluorogenic substrate, 2 h; inhibition, % at 5 µM; AID 800, 2007; actives 0.3% (n = 220,000); in the data active = inhibition above about 40%
Target sequence (P00748 20-372 limits assumed): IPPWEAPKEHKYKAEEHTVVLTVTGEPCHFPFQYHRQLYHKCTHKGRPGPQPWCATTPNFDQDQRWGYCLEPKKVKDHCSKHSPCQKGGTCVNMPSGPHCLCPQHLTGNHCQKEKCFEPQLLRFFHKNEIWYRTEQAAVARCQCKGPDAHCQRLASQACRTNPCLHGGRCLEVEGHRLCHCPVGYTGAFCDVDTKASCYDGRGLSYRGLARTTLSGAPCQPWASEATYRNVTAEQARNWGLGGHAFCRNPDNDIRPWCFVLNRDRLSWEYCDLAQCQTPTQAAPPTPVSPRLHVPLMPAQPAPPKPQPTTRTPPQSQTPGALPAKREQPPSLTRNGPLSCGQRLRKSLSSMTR
Target sequence (P00748 373-615 limits assumed): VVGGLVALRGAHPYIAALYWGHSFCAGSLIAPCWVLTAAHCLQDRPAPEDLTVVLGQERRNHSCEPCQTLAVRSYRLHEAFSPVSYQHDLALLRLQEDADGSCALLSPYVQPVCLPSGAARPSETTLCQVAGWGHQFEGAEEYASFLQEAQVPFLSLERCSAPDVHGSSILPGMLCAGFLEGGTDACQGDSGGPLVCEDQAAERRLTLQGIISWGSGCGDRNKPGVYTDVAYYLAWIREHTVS
KLK5 inh = human KLK5 protease inhibitors, primary screen, biochemical, 1536-well | actives 0.59% (n = 210,000) | recombinant hK5, fluorogenic AMC substrate cleavage | inhibition, % at 5 µM;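 active = inhibition of 40% or more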
FXIa inh = human FXIa protease inhibitors, primary screen, biochemical, 1536-well; Coagulation factor XI (Homo sapiens), P03951; purified FXIa, Boc-Glu-Ala-Arg-AMC fluorogenic substrate; inhibition, % at 5 µM; actives 0.14% (n = 220,000);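 active = inhibition of at least 40%; inactive = inhibition below 40%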;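 note: fluorescence of freed AMC excited at 355 nm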
thrombin 1536 = human alpha-thrombin inhibitors, primary screen, counter-screen for coagulation protease inhibitor project, biochemical, 1536-well, fluorogenic AMC substrate. Prothrombin (Homo sapiens), P00734. Boc-VPR-AMC fluorogenic substrate cleavage. inhibition, % at 5 µM. actives 0.26% (n = 220,000). AID 1046, 2008;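 active = inhibition at or above 40%; inactive = inhibition below 40%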
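Test system: human alpha-thrombin protein / Dosing: one concentration per compound, 5 µM, with 0.2% DMSO / Medium: pH 7.5 Tris-saline with Tween 20 / Benchmarks: no-compound enzyme wells and no-enzyme blanks / Read-out basis: percent inhibition of thrombin substrate cleavage / Timing: reaction at room temperature / Measured by: fluorescence, ex 355 nm, em 460 nm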
m-calpain inh = inhibitors of pig calpain II, primary screen, biochemical, fluorogenic peptide substrate, 1536-well | actives 0.37% (n = 220,000) | AID 1236, 2008 | inhibition, % at 16 µM | purified calpain II, 30 min;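 active = inhibition above about 50%, limit read from the data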
Each line names hits and unclear results; the compound was inactive in the other large screens. Most compounds without a hit are left out; they make up all but 1.4% or so of the library.

CCc1nnc(NS(=O)(=O)c2ccc(NC(=S)NC(=O)c3ccc(Br)cc3)cc2)s1	m-calpain inh 70.4
COCCCNC(=O)CS(=O)(=O)Cc1nc(-c2cccc(OC)c2)oc1C	none
COc1ccc(NC(=O)COC(=O)C23CC4CC(CC(Cl)(C4)C2)C3)c(OC)c1	none
Oc1ccccc1C1CC(c2cccs2)=NC(c2cccc(Br)c2)N1 (configuration not stated)	none
O=C1CCC(C(=O)Nc2cccc3ccccc23)N1 (configuration not stated)	KLK5 inh 61.8, thrombin 1536 104.0
CCc1ccc(N2CC(C(=O)Nc3ccccc3F)CC2=O)cc1 (configuration not stated)	KLK5 inh 87.5, thrombin 1536 104.0
O=C(c1ccc(Cl)cc1Cl)N1CCC(c2nc3c(nnn3Cc3ccco3)c(=O)[nH]2)CC1	m-calpain inh 70.4
Cc1ccc(-c2[nH]nc3c2C(c2ccoc2)C(C#N)=C(N)O3)cc1C (configuration not stated)	KLK5 inh 61.8
Cn1c(=O)c2c(nc(SCCN3CCOCC3)n2Cc2ccc(F)cc2)n(C)c1=O	KLK5 inh 52.1
O=C(C[n+]1cc(-c2ccc(F)cc2)n2c1CCC2)Nc1nc(-c2ccccc2)cs1	none
CC(=O)N/C(=C\c1ccccc1)C(=O)OCC(=O)NC(C)C12CC3CC(CC(C3)C1)C2 (configuration not stated)	none
O=C(NCc1ccccc1)C1CCCN1S(=O)(=O)c1cccc2cccnc12 (configuration not stated)	KLK5 inh 46
O=S1(=O)C=C(SCc2ccc(Cl)c(Cl)c2)Nc2ccccc21	m-calpain inh 53
CCOC(=O)C(C)Sc1nc2c([nH]c3ccccc32)c(=O)n1C (configuration not stated)	none
O=C(COc1ccc(Br)cc1F)N1CCN(c2ncccn2)CC1	none
CCN(CC)CCCNC1=C(Cl)C(=O)c2ccccc2C1=O	m-calpain inh 51.4 (no result: KLK5 inh)
CC(=O)Nc1ccccc1-c1nc2ccc(C(=O)N3CCN(c4cccc(C)c4)C(C)C3)cc2[nH]c1=O (configuration not stated)	KLK5 inh 59
COc1ccc(/C=N/NC(=O)CN2CCN(Cc3ccccc3)CC2)cc1Br	none
COc1ccc(NC(=O)C2CCC(=O)N2)cc1 (configuration not stated)	none
Cn1nc(C(=O)NCc2cccs2)c2ccccc2c1=O	none
Cc1cc(C)cc(N(CCC(=O)Nc2nnc(C)s2)S(=O)(=O)c2ccc(Cl)cc2)c1	none
C=C(C)c1cccc(C(C)(C)NC(=O)Nc2ccc(C(C)=O)cc2)c1	KLK5 inh 72
O=C(CCN1C(=O)c2ccc([N+](=O)[O-])cc2C1=O)Nc1ccc(O)cc1C(=O)O	none
O=c1c2c(-c3ccccc3)csc2ncn1/N=C/c1ccc(O)c([N+](=O)[O-])c1	m-calpain inh 55.6 (no result: KLK5 inh)
O=Cc1ccc(OCC(=O)Nc2ccccc2C(F)(F)F)cc1	FXIIa inh 63.8
Cc1sc2ncnc(OCC(=O)NC(C)C)c2c1C	none
O=C(CCC1CCCCC1)Nc1ccc(C(=O)c2ccncc2)cc1	m-calpain inh 51.4
CC(NC(=O)Nc1nnc(C(F)(F)F)s1)(C(F)(F)F)C(F)(F)F	FXIIa inh 40.1
COc1ccc(/C=N/NC(=O)CCn2cnc3ccccc32)cc1	FXIIa inh 40.3, KLK5 inh 40.6, FXIa inh 40.5
Clc1ccccc1-c1nnc2sc(-c3cccs3)nn12	m-calpain inh 51.7
O=C(COC(=O)CCc1nc2ccccc2s1)Nc1ccc(Cl)cn1	none
Nc1nc(CCl)nc(Nc2ccc3ccccc3c2)n1	KLK5 inh 61.4
COc1ccc(C(=O)C23CC4CC(C2)CC(C(=O)c2ccc(OC)cc2)(C4)C3)cc1	m-calpain inh 63 (no result: KLK5 inh)
COc1ccccc1/C=N/NC(=S)NCc1ccco1	m-calpain inh 60.1
O=C(NC1CCCCC1)c1ccc(Br)o1	KLK5 inh 83
CCCC/C(O)=C1\C(=O)CCCC1=NCCc1c(C)[nH]c2ccccc12	none
CCCCNC(=O)CCC(=O)Nc1ccc2nc(N3CCC(C)CC3)cc(C)c2c1	none
CCOc1ccc(NC(=S)Nc2ccc(Br)cc2Cl)cc1	none
C=CCNc1nc(NC(C)(C)CO)nc(OC)n1	FXIa inh 46
CCOC(=O)c1c(C)[nH]c(C)c1C(=O)COC(=O)/C=C/c1cccc(F)c1	KLK5 inh 52.2
COc1ccc(N=C2S/C(=C\c3cc(C)n(C)c3C)C(=O)N2C)cc1	KLK5 inh 41.4
O=c1cc(-c2ccc([N+](=O)[O-])cc2)nc2cc(-c3ccc(Cl)cc3)[nH]n12	KLK5 inh 48.2, thrombin 1536 62.8
O=c1n(-c2ccccc2)c(=O)n2n1CC(O)C2	none
CC(=O)N/C(=C\c1ccccc1)C(=O)OCC(=O)N(C)C1CCCCC1	KLK5 inh 44.3
Cc1ccc(NC(=O)/C(CN(C)C)=N\O)cc1	FXIIa inh 41.9
CCOC(=O)c1sc(NC(=O)/C=C/c2cnn(C)c2C)c(C(=O)OCC)c1C	thrombin 1536 47.0
Cc1ccc(C(=O)Nc2ccc3c(c2)CCC3)o1	KLK5 inh 84.3
COc1cccc(NC(=S)Nc2ccc(Br)cc2Cl)c1	FXIIa inh 40.5, thrombin 1536 51.5
CN(C)c1ccc(NC(=O)c2ccc(Cn3cc([N+](=O)[O-])cn3)cc2)cc1	thrombin 1536 96.8
CC1=C(C#N)c2nc(N)c(C#N)c(C)c2/C1=C\c1ccc(OCC(=O)O)c(Cl)c1	none
CCc1nnc(NS(=O)(=O)c2ccc(NC(=S)NC(=O)c3ccccc3)cc2)s1	none
O=C(CC(c1ccc(F)cc1)c1ccco1)N1CCOCC1 (configuration not stated)	KLK5 inh 58.7, thrombin 1536 42.8
CC(NC(=O)c1ccc(C(C)(C)C)cc1)C(=O)O (configuration not stated)	none
COc1cc(C2=NC(CO)(CO)CO2)cc(OC)c1OC	none
CCCNC(=O)C1CC(c2ccc(C(F)(F)F)cc2)=NO1 (configuration not stated)	FXIa inh 102
COc1cccc(C2=CC(c3ccc(OC)c(OC)c3OC)n3nnnc3N2)c1 (configuration not stated)	none
Cc1ccccc1C(=O)NC1CC(C)(C)NC(C)(C)C1	KLK5 inh 57.9
CC(=O)NC1C(=O)N(C)c2ccc(Br)cc21 (configuration not stated)	KLK5 inh 45.1
